From ChEMBL document CHEMBL1255227, “Novel pyridylmethylamines as highly selective 5-HT(1A) superagonists” (J Med Chem, 2010) come the findings set out here.

For test [1], the target named is T1, D(2) dopamine receptor (Homo sapiens, UniProt P14416). Briefly: Displacement of [3H]Spiperone from human dopamine D2 long receptor. The method, boiled down:
(§1)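 Membranes from CHO cells stably expressing the human receptor, at 5-20 μg protein/assay tube, were competed against [3H]spiperone at 0.1-0.4 nM final. […] IC50 came from sigmoid nonlinear regression.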

Test [2] deals with T1, D(2) dopamine receptor. Briefly: Displacement of [3H]Spiperone from human dopamine D2 short receptor. The method, boiled down: as §1
On the technique in general: In a radioligand displacement assay an active substance lowers the binding of a labelled ligand.

The nature of test [3]: Displacement of [3H]RX821002 from adrenergic alpha2 receptor in pig cortex membranes.
In test [4] the target is T2, 5-hydroxytryptamine receptor 1A (Homo sapiens, UniProt P08908).
T2 sequence (P08908 whole entry): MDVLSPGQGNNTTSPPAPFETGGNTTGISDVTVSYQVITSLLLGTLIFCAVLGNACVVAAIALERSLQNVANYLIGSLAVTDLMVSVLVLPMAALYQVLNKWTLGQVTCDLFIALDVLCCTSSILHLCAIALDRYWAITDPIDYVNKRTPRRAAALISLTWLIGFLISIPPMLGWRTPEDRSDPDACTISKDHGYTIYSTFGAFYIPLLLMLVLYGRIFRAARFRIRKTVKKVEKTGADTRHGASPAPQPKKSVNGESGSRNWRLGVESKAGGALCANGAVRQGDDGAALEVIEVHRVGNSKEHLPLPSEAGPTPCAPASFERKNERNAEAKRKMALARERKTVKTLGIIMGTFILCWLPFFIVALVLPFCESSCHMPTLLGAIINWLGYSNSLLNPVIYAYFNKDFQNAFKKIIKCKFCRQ
Briefly: Intrinsic activity at human 5-HT1A receptor expressed in CHO cells assessed as increase of serotonin-induced [35S]GTPgammaS binding. It is filed as functional, cell-based. The gist of the method: (§2)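 Membranes from CHO cells stably expressing human 5-HT1A were incubated with 0.1 nM [35S]GTPγS and test compound at eight concentrations (0.01-10000 nM), in hexaduplicate. Values come from a mean curve of four experiments. Emax is expressed relative to the maximal serotonin effect.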
In general terms: GTPγS resists hydrolysis and so accumulates on activated G proteins.

Test [5] concerns the target D(3) dopamine receptor (Homo sapiens, UniProt P35462). Briefly: Displacement of [3H]Spiperone from human dopamine D3 receptor. The gist of the method: as §1
Test [6] deals with 5-hydroxytryptamine receptor 2A (Sus scrofa, UniProt P50129). The test can be described thus: Displacement of [3H]Ketanserin from 5-HT2 receptor in pig cortex membranes. It is filed as cell membranes.
Sequence of 5-hydroxytryptamine receptor 2A (P50129 whole entry): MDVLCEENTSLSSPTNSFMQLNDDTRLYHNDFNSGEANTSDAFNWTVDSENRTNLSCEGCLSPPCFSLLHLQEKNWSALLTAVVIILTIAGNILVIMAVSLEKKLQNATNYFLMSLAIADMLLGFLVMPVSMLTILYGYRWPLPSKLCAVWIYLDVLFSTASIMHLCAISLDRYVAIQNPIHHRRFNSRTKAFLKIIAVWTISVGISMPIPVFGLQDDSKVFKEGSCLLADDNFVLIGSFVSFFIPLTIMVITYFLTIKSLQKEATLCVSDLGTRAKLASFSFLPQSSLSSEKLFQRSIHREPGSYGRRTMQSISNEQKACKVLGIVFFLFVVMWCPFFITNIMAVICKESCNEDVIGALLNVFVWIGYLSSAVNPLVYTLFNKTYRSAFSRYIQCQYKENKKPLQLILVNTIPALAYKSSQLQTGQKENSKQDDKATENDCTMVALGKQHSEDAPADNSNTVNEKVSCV
The target of test [7] is T3, 5-hydroxytryptamine receptor 1A (Homo sapiens) (UniProt P08908).
T3 sequence (whole entry): T2 sequence (P08908 whole entry)
The test can be described thus: Intrinsic activity at human 5-HT1A receptor expressed in CHO cells assessed as increase of serotonin-induced [35S]GTPgammaS binding relative to serotonin. It is filed as functional, cell-based. The method, boiled down: as §2

Test [8] can be described thus: Displacement of [3H]Prazosin from adrenergic alpha1 receptor in pig cortex membranes. It is filed as cell membranes, Sus scrofa.
For test [9], the target named is D(1A) dopamine receptor (Sus scrofa, UniProt P50130). Briefly: Displacement of [3H]SCH23390 from dopamine D1 receptor in pig striatal membranes.
Sequence of D(1A) dopamine receptor (P50130 whole entry): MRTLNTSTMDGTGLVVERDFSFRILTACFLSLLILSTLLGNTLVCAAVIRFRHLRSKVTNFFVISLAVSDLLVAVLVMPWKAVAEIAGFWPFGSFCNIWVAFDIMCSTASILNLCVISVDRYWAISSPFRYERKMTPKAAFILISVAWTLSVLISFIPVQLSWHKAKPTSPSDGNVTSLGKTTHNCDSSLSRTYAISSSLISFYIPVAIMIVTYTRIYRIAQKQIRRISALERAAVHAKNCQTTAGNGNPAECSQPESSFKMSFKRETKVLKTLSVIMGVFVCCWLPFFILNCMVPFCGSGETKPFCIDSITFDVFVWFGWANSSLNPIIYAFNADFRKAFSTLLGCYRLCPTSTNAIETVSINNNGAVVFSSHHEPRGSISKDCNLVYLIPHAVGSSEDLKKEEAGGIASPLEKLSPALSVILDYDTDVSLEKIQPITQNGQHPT
Test [10] in a line: Displacement of [3H]WAY-100635 from 5-HT1A receptor in pig cortex membranes. It is filed as cell membranes, Sus scrofa.
Test [11] in a line: Displacement of [3H]8-OH-DPAT from 5-HT1A receptor in pig cortex membranes. It is filed as cell membranes, Sus scrofa.
Test [12] has as its target T4, D(4) dopamine receptor (Homo sapiens, UniProt P21917).
T4 sequence (P21917 whole entry): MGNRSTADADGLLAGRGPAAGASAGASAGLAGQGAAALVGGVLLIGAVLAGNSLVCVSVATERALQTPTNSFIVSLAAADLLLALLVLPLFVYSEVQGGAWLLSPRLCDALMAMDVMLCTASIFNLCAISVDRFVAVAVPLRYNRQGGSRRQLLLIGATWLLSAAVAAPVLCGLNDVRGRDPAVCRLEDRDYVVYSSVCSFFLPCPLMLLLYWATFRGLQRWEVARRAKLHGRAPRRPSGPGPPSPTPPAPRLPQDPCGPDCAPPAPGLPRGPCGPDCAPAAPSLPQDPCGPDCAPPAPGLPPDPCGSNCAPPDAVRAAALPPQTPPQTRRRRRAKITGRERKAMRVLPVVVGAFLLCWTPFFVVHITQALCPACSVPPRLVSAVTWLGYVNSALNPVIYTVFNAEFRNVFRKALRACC
The test can be described thus: Displacement of [3H]Spiperone from human dopamine D4.4 receptor. The gist of the method: as §1

Test [13] has as its system Mus musculus. Briefly: Antinociceptive activity against formalin-induced inflammatory pain in mouse assessed as reduction of paw licking at 1 mg/kg, ip. To be noted: route intraperitoneal. Also noted: scale not given: the % may be the effect or the level left. In kind it is functional.

As usually defined, the Ki is a dissociation constant, usually derived from enzyme kinetics or from competition with a known ligand. The EC50 is the concentration at which the effect is half-maximal. Usually Emax stands for the greatest response seen or fitted, relative to the assay's reference.

SMILES strings stand for the structures.

Sequence of D(3) dopamine receptor (P35462 whole entry): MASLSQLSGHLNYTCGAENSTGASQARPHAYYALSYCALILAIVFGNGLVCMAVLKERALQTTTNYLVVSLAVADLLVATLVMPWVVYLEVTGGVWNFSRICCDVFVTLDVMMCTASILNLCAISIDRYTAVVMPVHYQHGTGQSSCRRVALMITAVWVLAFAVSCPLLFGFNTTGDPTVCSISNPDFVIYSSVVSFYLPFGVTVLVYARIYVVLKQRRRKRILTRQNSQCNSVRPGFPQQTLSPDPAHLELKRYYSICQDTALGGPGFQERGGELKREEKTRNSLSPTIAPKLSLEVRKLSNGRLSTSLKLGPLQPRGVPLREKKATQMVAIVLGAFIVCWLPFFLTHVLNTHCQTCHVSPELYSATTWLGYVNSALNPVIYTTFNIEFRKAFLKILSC
T1 sequence (P14416 whole entry): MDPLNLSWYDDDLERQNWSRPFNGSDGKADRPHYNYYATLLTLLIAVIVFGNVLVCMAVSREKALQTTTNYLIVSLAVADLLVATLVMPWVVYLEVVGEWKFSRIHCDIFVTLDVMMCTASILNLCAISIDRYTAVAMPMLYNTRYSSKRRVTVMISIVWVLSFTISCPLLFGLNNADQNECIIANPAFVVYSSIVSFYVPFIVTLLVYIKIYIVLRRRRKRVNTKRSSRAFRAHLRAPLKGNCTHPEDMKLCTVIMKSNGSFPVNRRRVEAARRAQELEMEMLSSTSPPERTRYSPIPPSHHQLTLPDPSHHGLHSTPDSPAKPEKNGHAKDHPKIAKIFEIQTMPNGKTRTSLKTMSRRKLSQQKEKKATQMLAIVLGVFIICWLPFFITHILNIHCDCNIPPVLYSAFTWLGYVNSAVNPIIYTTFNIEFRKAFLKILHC

`Cc1ccc(CNCC2(F)CCN(C(=O)c3coc4ccccc34)CC2)nc1`: the Ki was determined as 27000 nM in test [1]; 28000 nM in test [2]; 2800 nM in test [3]; 12000 nM in test [5]; 53000 nM in [6]; 2800 nM in test [8]. Further, the Ki came to 48000 nM in test [9], 4.2 nM in test [10], 1.1 nM in [11] and 590 nM in test [12]. For the same compound, the EC50 in test [4] came out at 16 nM. Besides, in test [7], the maximal effect (Emax) is 101%.

As to `Cc1ccc(CNCC2(F)CCN(C(=O)c3cccs3)CC2)nc1`, the concentration for a half-maximal effect (EC50) in test [4] is 18 nM. The Activity in test [13] stood at 45%. Besides, the maximal effect (Emax) in [7] was 91%. Besides, the affinity in test [10] corresponds to a Ki of 27 nM.

For `Cc1ccc(CNCC2(F)CCN(C(=O)c3ccc(F)c(Cl)c3)CC2)nc1` [BEFIRADOL], the inhibitory constant (Ki) in test [1] was found to be 15000 nM; in test [2], 46000 nM; in test [3] it was 3700 nM; in [5], 10000 nM; in [6], 23000 nM; in [8] it was 4500 nM. The inhibition constant (Ki) came to 26000 nM in test [9], 1.1 nM in [10], 0.33 nM in test [11] and 2000 nM in [12].

As for `Cc1ccc(CNCC2(F)CCN(C(=O)c3ccco3)CC2)nc1`, the EC50 in test [4] stood at 15 nM. Moreover, in test [13], the Activity was 35%. Also, in test [7], the maximal response (Emax) came to 81%. This compound also gave a Ki in [10] of 62 nM.

Regarding `Cc1ccc(CN(C)CC2(F)CCN(C(=O)c3ccc(F)c(Cl)c3)CC2)nc1`, in [4], the 50% effective concentration (EC50) was 8.6 nM. Also, in test [7], the Emax is 77%. Besides, the affinity in test [10] corresponds to a Ki of 74 nM.

`Cc1ccc(CNCC2(F)CCN(C(=O)c3cc(Br)cs3)CC2)nc1`: the Ki in [1] worked out at 73000 nM; in test [2] it was 100000 nM; in test [3] it was 3500 nM; in test [5], 19000 nM; in test [6], 18000 nM; in [8], 2300 nM. Further, the Ki in [9] came out at 34000 nM; in [10], 6.2 nM; in test [11], 1.8 nM; in [12] it was 2000 nM. The EC50 in test [4] was 17 nM. Moreover, the Emax in test [7] was 116%.

For the compound `Cc1ccc(CNCC2(F)CCN(C(=O)c3ccc(C)s3)CC2)nc1`, the EC50 in test [4] came to 42 nM. Further, in test [7], the maximal effect (Emax) was determined as 104%. In addition, the Ki in test [10] stood at 14 nM.

With `Cc1ccc(CNCC2(F)CCN(C(=O)c3csc4ccccc34)CC2)nc1`, the inhibition constant (Ki) was determined as 20000 nM in test [1]; 54000 nM in test [2]; 1700 nM in test [3]; 8700 nM in test [5]; 22000 nM in [6]; 2000 nM in [8]. In addition, the Ki in [9] is 45000 nM; in test [10], 2.7 nM; in test [11], 0.86 nM; in [12], 460 nM. The EC50 in test [4] came to 10 nM. Besides, the Emax in test [7] worked out at 124%.

On to `COc1c(C(=O)N2CCC(F)(CNCc3ccc(C)cn3)CC2)csc1Br`, for which, in test [4], the half-maximal effective concentration (EC50) is 62 nM. Moreover, the maximal effect (Emax) in test [7] came out at 95%. The same compound displayed an inhibition constant (Ki) in test [10] of 17 nM.

For `Cc1ccc(CNCC2(F)CCN(C(=O)c3ccc(Cl)s3)CC2)nc1`, the EC50 in test [4] stood at 46 nM. For the same compound, the maximal response (Emax) in test [7] was determined as 101%. Besides, the affinity in test [10], expressed as Ki, was 21 nM.

With `Cc1ccc(CNCC2(F)CCN(C(=O)c3sc4sccc4c3Cl)CC2)nc1`, the EC50 in test [4] came to 59 nM. In addition, in [7], the maximum response (Emax) came out at 97%. Further, the Ki in [10] was found to be 25 nM.

As to `Cc1ccc(CNCC2(F)CCN(C(=O)C34CC5CC(CC(O)(C5)C3)C4)CC2)nc1`, the EC50 in test [4] was determined as 600 nM. Further, the maximal effect (Emax) in [7] was 90%. In test [10], the Ki came out at 1300 nM.

On to `Cc1ccc(CNCC2(F)CCN(C(=O)c3sccc3Cl)CC2)nc1`, for which the concentration for a half-maximal effect (EC50) in test [4] amounted to 30 nM. The maximal effect (Emax) in test [7] amounted to 99%. The same compound had an inhibitory constant (Ki) in test [10] of 25 nM.

Turning to `COc1c(C(=O)N2CCC(F)(CNCc3ccc(C)cn3)CC2)csc1Cl`, the EC50 in test [4] amounted to 50 nM. In addition, the Emax in [7] is 102%. Moreover, in [10], the Ki amounted to 18 nM.

On to `Cc1ccc(CNCC2(F)CCN(C(=O)c3ccc(Br)s3)CC2)nc1`, for which, in test [4], the EC50 came to 30 nM. Further, the Emax in test [7] came to 95%. The compound further had an inhibition constant Ki in [10] of 19 nM.
